Experimental data taken from ChEMBL document CHEMBL1139478, “Piperazinobenzopyranones and phenalkylaminobenzopyranones: potent inhibitors of breast cancer resistance protein (ABCG2)” (J Med Chem, 2005).

What was measured:
[1] = target: T1, Broad substrate specificity ATP-binding cassette transporter ABCG2 (Homo sapiens, UniProt Q9UNQ0); assay: Inhibition of BCRP expressed in mitoxantrone-resistant human HCT116 cells assessed as increase in mitoxantrone accumulation at 10 uM after 15 mins; assay type: cell-based; conditions: hct-116, 0.25 h
T1 sequence (Q9UNQ0 whole entry): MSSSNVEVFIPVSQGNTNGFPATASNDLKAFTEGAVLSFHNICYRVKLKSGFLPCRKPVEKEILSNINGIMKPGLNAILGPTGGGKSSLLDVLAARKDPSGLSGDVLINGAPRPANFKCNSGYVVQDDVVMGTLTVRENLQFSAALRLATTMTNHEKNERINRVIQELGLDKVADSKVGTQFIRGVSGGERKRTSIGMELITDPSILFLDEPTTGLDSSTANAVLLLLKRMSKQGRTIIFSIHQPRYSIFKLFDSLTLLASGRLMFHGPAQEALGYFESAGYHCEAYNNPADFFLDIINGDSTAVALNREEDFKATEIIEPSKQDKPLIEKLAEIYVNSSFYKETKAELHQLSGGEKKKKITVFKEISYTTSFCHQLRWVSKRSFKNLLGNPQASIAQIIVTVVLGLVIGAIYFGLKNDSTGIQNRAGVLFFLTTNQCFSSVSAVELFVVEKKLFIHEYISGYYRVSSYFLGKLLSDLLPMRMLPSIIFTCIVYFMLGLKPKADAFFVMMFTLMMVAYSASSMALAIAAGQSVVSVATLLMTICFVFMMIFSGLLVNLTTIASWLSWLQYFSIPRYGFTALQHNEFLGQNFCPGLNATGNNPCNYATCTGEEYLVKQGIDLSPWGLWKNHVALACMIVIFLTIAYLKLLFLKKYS
In short: (§1)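 HCT116/R cells from ~90% confluent flasks, trypsinized, washed and resuspended at 10^6 cells/mL in serum-free RPMI. Preincubated 15 min at 37 °C with modulator (10 to 0.1 μM final, from 10 mM DMSO stock), then 3 μM mitoxantrone added for 30 min. Stopped with ice-cold PBS, washed; intracellular mitoxantrone by flow cytometry (488 nm excitation, 670 nm band-pass), mean fluorescence intensity in arbitrary units.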

[2] = Cytotoxicity against mitoxantrone-sensitive human HCT116 cells at 10 uM assessed as viable cells after 48 hrs; assay type: cell-based, HCT-116; conditions: read-out: Activity
In short: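 HCT116/S cells exposed to compound at 10, 1 and 0.1 μM; cell cycle distribution (G0/G1, S, G2/M) and viability by flow cytometry after trypsin/spermine detergent buffer 10 min room temperature, trypsin inhibitor plus ribonuclease A 10 min, then PI 10 min, read immediately.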

[3] = target: T1, Broad substrate specificity ATP-binding cassette transporter ABCG2; assay: Inhibition of BCRP expressed in mitoxantrone-resistant human HCT116 cells assessed as increase in mitoxantrone accumulation at 1 uM after 15 mins; assay type: cell-based; conditions: hct-116, 0.25 h; in short: as §1
HCT-116 [4] = assay: Potentiation of mitoxantrone-induced cytotoxicity in mitoxantrone-resistant human HCT116 cells at 10 uM assessed as apoptotic cells after 48 hrs by flow cytometry; assay type: cell-based; conditions: hct-116, 48 h
In short: (§2)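 After 24 h attachment, HCT116/R medium replaced with fresh medium holding 1 μM mitoxantrone plus modulator (10, 1, 0.1 μM); 48 h at 37 °C, PBS washes. Dead cells by propidium iodide uptake (2 μg/mL) in unfixed cells, FSC/FL2 flow cytometry; apoptosis by annexin V-FITC/PI staining, 10 min room temperature, flow cytometry; viable, apoptotic and dead percentages reported.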

HCT-116 [5] = assay: Potentiation of mitoxantrone-induced cytotoxicity in mitoxantrone-resistant human HCT116 cells at 10 uM assessed as dead cells after 48 hrs by flow cytometry; assay type: cell-based; conditions: hct-116, 48 h; in short: as §2

SMILES	Fluorescence intensity [1] [a.u.]	further results
CC(C)(C)OC(=O)N1CCN(C(=O)c2cc(=O)c3c(O)cccc3o2)CC1	179	viability at 48 h, 10 µM [2]: 60%
CCCCCN1CCN(C(=O)c2cc(=O)c3c(O)cccc3o2)CC1	225	–
O=C(c1cc(=O)c2c(O)cccc2o1)N1CCN(CCO)CC1	72	–
O=C(c1cc(=O)c2c(O)cccc2o1)N1CCN(CC2CCCCC2)CC1	92	–
COc1ccc(CCNC(=O)c2cc(=O)c3c(O)cccc3o2)cc1OC	315	Activity [3]: Active; viability at 48 h, 10 µM [2]: 60%
COc1ccc(CNC(=O)c2cc(=O)c3c(O)cccc3o2)cc1OC	197	–
CCCCN1CCN(C(=O)c2cc(=O)c3c(O)cccc3o2)CC1	223	Activity (HCT-116 [4]): 27%; viability at 48 h, 10 µM [2]: 60%; Activity (HCT-116 [5]): 22%
CC(C)CN1CCN(C(=O)c2cc(=O)c3c(O)cccc3o2)CC1	92	–
O=C(c1cc(=O)c2c(O)cccc2o1)N1CCNCC1	86	–
CCCN1CCN(C(=O)c2cc(=O)c3c(O)cccc3o2)CC1	104	–
COc1ccc(CCNC(=O)c2cc(=O)c3c(O)cccc3o2)cc1	320	Activity (HCT-116 [4]): 42%; Activity [3]: Active; Activity (HCT-116 [5]): 8%
O=C(NCCc1ccccc1)c1cc(=O)c2c(O)cccc2o1	282	viability at 48 h, 10 µM [2]: 60%
CC(=O)N1CCN(C(=O)c2cc(=O)c3c(O)cccc3o2)CC1	112	–
CCN1CCN(C(=O)c2cc(=O)c3c(O)cccc3o2)CC1	108	–
COc1ccc2c3c([nH]c2c1)[C@H](C=C(C)C)N1C(=O)[C@@H]2CCCN2C(=O)[C@@H]1C3 [FUMITREMORGIN]	315	–
Cc1ccc(NC(=O)c2ccc(CN3CCN(C)CC3)cc2)cc1Nc1nccc(-c2cccnc2)n1 [IMATINIB]	334	–
